According to ChEMBL document CHEMBL1137411, “Development of small-molecule cyclin D1-ablative agents” (J Med Chem, 2006):
Activity calls are given as the source filed them. The calls are words filed in the database; no cut-off is given here.

What was measured:
MCF7 [1] = assay: Repression of cyclinD1 level in MCF7 cells at 2.5 uM relative to control; assay type: functional, Homo sapiens
Outline: (§1)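 MCF-7 cells exposed for 72 h in 5% FBS-supplemented medium over 2.5-7.5 µM. Lysates were run on 10% SDS-PAGE and immunoblotted for cyclin D1 with ECL detection. Band intensity was quantified by densitometry, normalized to β-actin and expressed relative to DMSO control (100%).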

MCF7 [2] = assay: Repression of cyclinD1 level in MCF7 cells at 5 uM relative to control; assay type: functional, Homo sapiens; outline: as §1
MCF7 [3] = assay: Repression of cyclinD1 level in MCF7 cells at 7.5 uM relative to control; assay type: functional, Homo sapiens; outline: as §1
MCF7 [4] = assay: Repression of cyclinD1 level in MCF7 cells after 72 hrs; assay type: functional, cell-based; conditions: Homo sapiens, MCF7, 72 h; outline: as §1
MCF7 [5] = assay: Repression of cyclinD1 level in MCF7 cells at 10 uM; assay type: functional, cell-based; conditions: Homo sapiens
MCF7 [6] = assay: Antiproliferative activity against MCF7 cells by MTT assay; assay type: functional, cell-based; conditions: Homo sapiens
Outline: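 MCF-7 cells seeded in DMEM/Ham's F-12 with 10% FBS for 24 h, then exposed to test agents in DMSO (final 0.1%) in 5% FBS medium. Vehicle controls got matching DMSO. Medium replaced with 0.5 mM MTT in 10% FBS RPMI 1640 for 2 h at 37 °C, and reduced dye solubilized in DMSO. Six replicates.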

| SMILES | Activity (MCF7 [1]) [%] | Activity (MCF7 [2]) [%] | Activity (MCF7 [3]) [%] | IC50 (MCF7 [4]) [µM] | Activity (MCF7 [5]) | IC50 (MCF7 [6]) [µM] |
| --- | --- | --- | --- | --- | --- | --- |
| CC(C)=CCOc1c(C)c(C)c2c(c1C)CCC(C)(COc1ccc(/C=C3\SC(=O)NC3=O)cc1)O2 (stereo not given) | 76 | 21 | 5 |  |  |  |
| C=CCOc1c(C)c(C)c2c(c1C)CCC(C)(COc1ccc(/C=C3\SC(=O)NC3=O)cc1)O2 (stereo not given) | 45 | 42 | 2 | > 5 |  |  |
| CCCCOc1c(C)c(C)c2c(c1C)CCC(C)(COc1ccc(CC3SC(=O)NC3=O)cc1C(F)(F)F)O2 (stereo not given) |  |  |  | 9 |  |  |
| CC(C)=CCOc1c(C)c(C)c2c(c1C)CCC(C)(COc1ccc(/C=C3\SC(=O)NC3=O)cc1Br)O2 (stereo not given) | 96 | 84 | 53 |  |  |  |
| CC(C)=CCOc1c(C)c(C)c2c(c1C)CCC(C)(COc1ccc(/C=C3\SC(=O)NC3=O)cc1-c1ccc(F)cc1)O2 (stereo not given) | 87 | 92 | 85 |  |  |  |
| C=CCOc1c(C)c(C)c2c(c1C)CC[C@](C)(COc1ccc(/C=C3\SC(=O)NC3=O)cc1OC)O2 |  |  |  |  | Active |  |
| Cc1c(C)c2c(c(C)c1OC(=O)CCC(=O)O)CCC(C)(COc1ccc(/C=C3\SC(=O)NC3=O)cc1)O2 (stereo not given) | 115 | 98 | 76 |  |  |  |
| Cc1c(C)c2c(c(C)c1O)CCC(C)(COc1ccc(/C=C3\SC(=O)NC3=O)cc1)O2 (stereo not given) |  |  |  |  |  | 55 |
| CC(C)=CCOc1c(C)c(C)c2c(c1C)CCC(C)(COc1ccc(/C=C3\SC(=O)NC3=O)cc1C)O2 (stereo not given) | 89 | 56 | 27 |  |  |  |
| Cc1c(C)c2c(c(C)c1OC/C=C/c1ccccc1)CCC(C)(COc1ccc(/C=C3\SC(=O)NC3=O)cc1)O2 (stereo not given) | 92 | 65 | 43 |  |  |  |
| C=CCOc1c(C)c(C)c2c(c1C)CC[C@@](C)(COc1ccc(/C=C3\SC(=O)NC3=O)cc1OC)O2 |  |  |  |  |  | 5 |
| C=CCOc1c(C)c(C)c2c(c1C)CCC(C)(COc1ccc(/C=C3\SC(=O)NC3=O)cc1C)O2 (stereo not given) | 84 | 24 | 8 |  |  |  |
| C=CCOc1c(C)c(C)c2c(c1C)CCC(C)(COc1ccc(/C=C3\SC(=O)NC3=O)cc1OCC)O2 (stereo not given) | 107 | 87 | 75 |  |  |  |
| COc1cc(/C=C2\SC(=O)NC2=O)ccc1OCC1(C)CCc2c(C)c(OCC=C(C)C)c(C)c(C)c2O1 (stereo not given) | 95 | 78 | 54 |  |  |  |
| C=CCOc1c(C)c(C)c2c(c1C)CCC(C)(COc1cccc(/C=C3\SC(=O)NC3=O)c1)O2 (stereo not given) | 84 | 92 | 75 |  |  |  |
| CCOc1cc(/C=C2\SC(=O)NC2=O)ccc1OCC1(C)CCc2c(C)c(OCC=C(C)C)c(C)c(C)c2O1 (stereo not given) | 107 | 84 | 54 |  |  |  |
| CCCCOc1c(C)c(C)c2c(c1C)CCC(C)(COc1ccc(/C=C3\SC(=O)NC3=O)cc1C(F)(F)F)O2 (stereo not given) |  |  |  | 6 |  |  |
| C=CCOc1c(C)c(C)c2c(c1C)CCC(C)(COc1ccc(/C=C3\SC(=O)NC3=O)cc1OC)O2 (stereo not given) | 34 | 5 | 1 | 2.5 |  |  |
| C=CCOc1c(C)c(C)c2c(c1C)CCC(C)(COc1ccc(/C=C3\SC(=O)NC3=O)cc1Br)O2 (stereo not given) | 102 | 98 | 105 |  |  |  |
| Cc1c(C)c2c(c(C)c1OCc1ccccc1)CCC(C)(COc1ccc(/C=C3\SC(=O)NC3=O)cc1)O2 (stereo not given) | 85 | 42 | 12 |  |  |  |
| CC(C)=CCOc1c(C)c(C)c2c(c1C)CCC(C)(COc1ccc(/C=C3\SC(=O)NC3=O)cc1F)O2 (stereo not given) | 95 | 87 | 64 |  |  |  |
